Screens: PubChem BioAssay, The Scripps Research Institute Molecular Screening Center
CHO-K1 Ca PAM = M1 PAM counterscreen hit in parental CHO-K1 cells | ATP EC20, Fluo-8 calcium fluorescence; 0% at ATP EC20, 100% at ATP max | activation, % at 3 µM | 360,000 compounds, 0.02% hits | AID 602247;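 active means activation above the run cutoff, the mean activation of all test compounds plus 3 SD, cut at about 40% in these data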;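 further: peak over basal fluorescence ratio in a 140 s read after ATP addition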
CHO-K1 Ca antag = counter-screen for M1 antagonists: effect in parental CHO-K1 cells; ATP-induced calcium, Fluo-8 fluorescence; inhibition, % at 3 µM; 360,000 compounds, 0.6% hits;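 active means inhibition above a per-plate cutoff, the plate's mean sample inhibition plus 3 SD, cut at about 24% in these data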;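 further: 0% = DMSO plus EC80 ATP and 100% = DMSO alone without ATP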
OX1R antag-1 = blocks the human orexin 1 receptor; O43613; CHO/OX1R cells, Fluo-8 calcium fluorescence, orexin A; inhibition, % at 5 µM; 330,000 compounds, 0.43% hits;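 active means inhibition above its plate's threshold, mean inhibition of all tested compounds on the plate plus 3 SD, cut at about 37% in these data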;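 further: 0% = orexin A challenge wells and 100% = SB-334867-A antagonist wells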
Target sequence (O43613 whole entry, looked up): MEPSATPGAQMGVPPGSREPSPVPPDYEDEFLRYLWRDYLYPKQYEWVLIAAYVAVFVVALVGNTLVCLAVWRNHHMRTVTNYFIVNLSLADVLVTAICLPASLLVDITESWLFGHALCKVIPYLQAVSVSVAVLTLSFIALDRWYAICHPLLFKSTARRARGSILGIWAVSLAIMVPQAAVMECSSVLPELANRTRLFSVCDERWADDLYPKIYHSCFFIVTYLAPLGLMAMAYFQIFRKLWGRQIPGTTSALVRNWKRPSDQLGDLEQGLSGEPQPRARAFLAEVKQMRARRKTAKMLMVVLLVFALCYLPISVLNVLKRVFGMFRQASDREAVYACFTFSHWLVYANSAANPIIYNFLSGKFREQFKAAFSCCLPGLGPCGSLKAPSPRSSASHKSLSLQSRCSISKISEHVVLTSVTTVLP
OX1R antag-2 = antagonists of human orexin 1 receptor (OX1R). OX1R-expressing cells, FRET antagonist read-out. 330,000 compounds, 1.8% hits. O43613. inhibition, % at 6.6 µM; in the data active means inhibition mostly above about 38%, no sharp cut-off; inactive means mostly below about 40%;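 further: 0% = agonist challenge alone and 100% = reference antagonist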
CHO parental Ca = counter-screen: ATP calcium response change in parental CHO cells. AID 463079. parental CHO-K1, ATP-induced calcium, Fluo-8 fluorescence. 330,000 compounds, 0.63% hits. inhibition, % at 5.6 µM;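 active means inhibition above that plate's mean sample inhibition plus 3 SD, cut at about 26% in these data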;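 further: 0% = ATP-challenged DMSO wells and 100% = DMSO wells without ATP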
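Test system: untransfected parental CHO cell line; also added: ATP stimulus; dosing: 5.6 µM, single dose; signal: calcium-sensitive Fluo-8 fluorescence; measure: percent inhibition of ATP-evoked calcium rise, normalized to controls; benchmarks: low control ATP plus DMSO, high control DMSO only; replication: one well per compound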
CHO-K1 Ca ag = counter-screen for M1 agonists: effect in parental CHO-K1 cells | activation, % at 3 µM | Fluo-8 calcium fluorescence; scaled to maximal ATP response, vehicle zero | 360,000 compounds, 0.48% hits | AID 602248; in the data active means activation above about 15%;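 further: untransfected CHO-K1 host cells lacking M1 receptor as counterscreen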
* hit, by the source's call. A selection: hits, their analogues and other compounds. The true share with any hit is near 2.9%.

Results for C=CCn1c(-c2cccc([N+](=O)[O-])c2)n[nH]c1=S ?
CHO-K1 Ca PAM: 22; CHO-K1 Ca antag: -7; OX1R antag-1: -3; OX1R antag-2: 46; CHO parental Ca: -2; CHO-K1 Ca ag: 1

How did COc1ccc(/C=N/Nc2ncccc2[N+](=O)[O-])c(OC)c1 do in these assays?
CHO-K1 Ca PAM: -4; CHO-K1 Ca antag: -10; OX1R antag-1: -7; OX1R antag-2: 50*; CHO parental Ca: -13; CHO-K1 Ca ag: -1

Results for O=C(Cc1nn[nH]n1)c1ccccc1O ?
CHO-K1 Ca PAM: 21; CHO-K1 Ca antag: -11; OX1R antag-1: 2; OX1R antag-2: 14; CHO parental Ca: 3; CHO-K1 Ca ag: 0

Results for Cc1ccc(NS(=O)(=O)c2cccc(C(=O)N3CCN(C(=O)c4ccco4)CC3)c2)cc1 ?
CHO-K1 Ca PAM: -1; CHO-K1 Ca antag: 7; OX1R antag-1: -11; OX1R antag-2: -2; CHO parental Ca: -33; CHO-K1 Ca ag: 4

Results for N#C/C(=C\c1ccc(N2CCOCC2)o1)c1ccccc1 ?
CHO-K1 Ca PAM: -4; CHO-K1 Ca antag: -15; OX1R antag-1: -3; OX1R antag-2: 10; CHO parental Ca: -13; CHO-K1 Ca ag: 1

Results for O=C(CNC(=O)c1cccs1)OCC(=O)c1ccccc1 ?
CHO-K1 Ca PAM: 7; CHO-K1 Ca antag: 0; OX1R antag-1: 3; OX1R antag-2: 9; CHO parental Ca: 2; CHO-K1 Ca ag: 1

Results for N#Cc1c2ccc([N+](=O)[O-])cc2[n+]([O-])n1-c1ccccc1 ?
CHO-K1 Ca PAM: 19; CHO-K1 Ca antag: -14; OX1R antag-1: 2; OX1R antag-2: 45*; CHO parental Ca: 8; CHO-K1 Ca ag: 2

How did Cc1nc(SCc2nc3ccc(Cl)cc3[nH]2)c2oc3ccccc3c2n1 do in these assays?
CHO-K1 Ca PAM: 22; CHO-K1 Ca antag: -12; OX1R antag-1: 1; OX1R antag-2: 28; CHO parental Ca: -14; CHO-K1 Ca ag: 1

What do the screens show for `Cc1ccc(Nc2nc(NCc3ccco3)c3ccccc3n2)cc1`?
CHO-K1 Ca PAM: 9; CHO-K1 Ca antag: 12; OX1R antag-1: 47*; OX1R antag-2: 33; CHO parental Ca: 56*; CHO-K1 Ca ag: 12

What do the screens show for `Cc1cccc(C)c1-n1nnnc1C(c1ccccc1OC(F)(F)F)N1CCN(C/C=C/c2ccccc2)CC1` (stereo unspecified)?
CHO-K1 Ca PAM: 2; CHO-K1 Ca antag: -16; CHO-K1 Ca ag: 1

What do the screens show for `CCCOC(=O)c1cccc(NC(=O)COc2ccc([N+](=O)[O-])cc2)c1`?
CHO-K1 Ca PAM: 12; CHO-K1 Ca antag: -2; OX1R antag-1: 24; OX1R antag-2: 34; CHO parental Ca: 32*; CHO-K1 Ca ag: 6

What do the screens show for `CCc1sc(C(C2C(=O)CC(C)(C)CC2=O)C2C(=O)CC(C)(C)CC2=O)cc1[N+](=O)[O-]`?
CHO-K1 Ca PAM: -6; CHO-K1 Ca antag: 8; OX1R antag-1: -17; OX1R antag-2: 18; CHO parental Ca: -7; CHO-K1 Ca ag: 0

Results for CCN(CC)CCC(=O)Nc1cccc2c1C(=O)c1ccccc1C2=O ?
CHO-K1 Ca PAM: -8; CHO-K1 Ca antag: 8; OX1R antag-1: -40; OX1R antag-2: 74*; CHO parental Ca: -12; CHO-K1 Ca ag: 0

How did COC(=O)c1ccc(OC(=O)CS(=O)c2ccccc2[N+](=O)[O-])cc1 (stereo unspecified) do in these assays?
CHO-K1 Ca PAM: -2; CHO-K1 Ca antag: -4; OX1R antag-1: -15; OX1R antag-2: 63*; CHO parental Ca: -11; CHO-K1 Ca ag: 0

What do the screens show for `COc1cccc(C(C)(O)c2nc(-c3ccc(F)c(Cl)c3)cs2)c1` (stereo unspecified)?
CHO-K1 Ca PAM: -3; CHO-K1 Ca antag: -2; CHO-K1 Ca ag: 3

What do the screens show for `Cn1c(=O)c(C(=O)NNC(=O)c2ccccc2Cl)c(O)c2ccccc21`?
CHO-K1 Ca PAM: 8; CHO-K1 Ca antag: -12; OX1R antag-1: -20; OX1R antag-2: 27; CHO parental Ca: 5; CHO-K1 Ca ag: 0

Results for CC(C)C(=O)Nc1ccc(-c2csc(-c3ccccc3)n2)cc1 ?
CHO-K1 Ca PAM: 11; CHO-K1 Ca antag: -11; OX1R antag-1: 13; OX1R antag-2: 18; CHO parental Ca: 41*; CHO-K1 Ca ag: 0

How did O=C(CSCc1ccc(Cl)cc1)Nc1cc([N+](=O)[O-])ccc1O do in these assays?
CHO-K1 Ca PAM: -1; CHO-K1 Ca antag: 19; OX1R antag-1: 14; OX1R antag-2: 105*; CHO parental Ca: 5; CHO-K1 Ca ag: 10

How did Cn1c(N)c(C(=O)c2ccc(Cl)cc2)c(=O)n(C)c1=O do in these assays?
CHO-K1 Ca PAM: 16; CHO-K1 Ca antag: -12; OX1R antag-1: -3; OX1R antag-2: 4; CHO parental Ca: -7; CHO-K1 Ca ag: 1

What do the screens show for `CCOc1cc(/C=N/n2cnnc2)ccc1OC(=O)c1cccc([N+](=O)[O-])c1`?
CHO-K1 Ca PAM: -9; CHO-K1 Ca antag: 31*; OX1R antag-1: -17; OX1R antag-2: 40; CHO parental Ca: -11; CHO-K1 Ca ag: 1

How did O=C(Nc1ccncc1)c1ccc(-c2ccccc2)cc1 do in these assays?
CHO-K1 Ca PAM: 8; CHO-K1 Ca antag: 18; OX1R antag-1: 47*; OX1R antag-2: 46; CHO parental Ca: 58*; CHO-K1 Ca ag: 13

Results for CCOc1ccc(S(=O)(=O)Nc2ccc(C(=O)N3CC(C)OC(C)C3)cc2)cc1 (stereo unspecified) ?
CHO-K1 Ca PAM: -20; CHO-K1 Ca antag: 4; OX1R antag-1: 12; OX1R antag-2: 7; CHO parental Ca: 1; CHO-K1 Ca ag: 17*

Results for COc1ccc(OC)c(NC(=O)c2cc(-c3cc(C)cc(C)c3O)n[nH]2)c1 ?
CHO-K1 Ca PAM: -6; CHO-K1 Ca antag: -1; OX1R antag-1: 27; OX1R antag-2: 62*; CHO parental Ca: -17; CHO-K1 Ca ag: 0

How did CCOC(=O)c1cc(-c2ccccc2)n(CC(=O)N2CCCC2)c1C do in these assays?
CHO-K1 Ca PAM: 9; CHO-K1 Ca antag: 4; OX1R antag-1: -17; OX1R antag-2: 23; CHO parental Ca: -9; CHO-K1 Ca ag: 2

Results for CCN(CC)C(=O)CSc1nsc(SCC(=O)N(CC)CC)c1C#N ?
CHO-K1 Ca PAM: -9; CHO-K1 Ca antag: 26*; OX1R antag-1: -31; OX1R antag-2: 28; CHO parental Ca: -8; CHO-K1 Ca ag: 0

How did CCOc1ccc(NS(=O)(=O)c2ccc(NC(=S)NC(C)=O)cc2)cc1 do in these assays?
CHO-K1 Ca PAM: 21; CHO-K1 Ca antag: 3; OX1R antag-1: 6; OX1R antag-2: 10; CHO parental Ca: -4; CHO-K1 Ca ag: 22*

What do the screens show for `CCCCOc1ccc(C(=O)NCC(=O)NCC(c2ccco2)N2CCCCC2)cc1` (stereo unspecified)?
CHO-K1 Ca PAM: 11; CHO-K1 Ca antag: 1; OX1R antag-1: -45; OX1R antag-2: 0; CHO parental Ca: -28; CHO-K1 Ca ag: 0

How did Cc1ccc(OCC(=O)NNc2c3ccccc3nc3ccccc23)cc1 do in these assays?
CHO-K1 Ca PAM: -10; CHO-K1 Ca antag: 2; OX1R antag-1: -3; OX1R antag-2: 53; CHO parental Ca: -21; CHO-K1 Ca ag: 6

How did Cc1ccc(CNC(=O)C2CC3Cn4c(nc5cc(Cl)c(Cl)cc54)C3N2C)o1 (stereo unspecified) do in these assays?
CHO-K1 Ca PAM: 28; CHO-K1 Ca antag: -16; OX1R antag-1: -16; OX1R antag-2: 10; CHO parental Ca: -18; CHO-K1 Ca ag: 1
